Test results: ChEMBL document CHEMBL1833877, “Antinociceptive properties of bergenin” (J Nat Prod, 2011)

How the values were obtained:
Mus musculus [1] = assay: Neurotoxicity in mouse assessed as effect on motor coordination by measuring reduced latency at 10 mg/kg, ip after 40 mins by rotarod test; type: toxicity, organism-based; set-up: dose 10 mg/kg, route intraperitoneal; settings: in vivo
Procedure, shortened: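 Rotarod: a 3 cm bar split into five compartments, turning at a constant 5 rpm. Male mice were placed on the rod 40 min after ip dosing (vehicle 2% DMSO in saline), and time on the rod was recorded up to 120 s. Result is mean time per group; n = 6, one-way ANOVA with Tukey's test.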

Mus musculus [2] = assay: Neurotoxicity in mouse assessed as effect on motor coordination at 10 mg/kg, ip after 40 mins by open field test; type: toxicity, organism-based; set-up: dose 10 mg/kg, route intraperitoneal; settings: in vivo
Procedure, shortened: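 Male mice were dosed ip (vehicle 2% DMSO in saline). 40 min later each was placed alone in a 40 × 60 × 50 cm wooden box with the floor divided into 12 squares. Squares crossed with all four paws were counted over 3 min. n = 6 mice per group, means ± SEM, one-way ANOVA with Tukey's test.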

In the case of `CN1C(=O)CN=C(c2ccccc2)c2cc(Cl)ccc21` [DIAZEPAM], the Activity (Mus musculus [1]) is reported as “Toxic” and the Activity (Mus musculus [2]) is reported as “Toxic”.
